1 compound from ChEMBL document CHEMBL5030531, “Synthetic Glycolipids as Molecular Vaccine Adjuvants: Mechanism of Action in Human Cells and In Vivo Activity” (J Med Chem, 2021) can be followed below.

Active and inactive are the calls of the source. No cut-off for these calls is given here.

The target of series [1] is Myeloid differentiation primary response protein MyD88 (Homo sapiens) (UniProt Q99836). As to the kind of experiment: Activation of MyD88 dependent pathway in human THP-1 derived macrophages assessed as increase in NF-kappaB p65 phosphorylation at 10 uM measured after 1 hr by immunoblotting analysis. It counts as tissue-based. As to conditions: Macrophage, filed as activator. The method, boiled down:
(§1)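 PMA-differentiated THP-1 macrophages treated with compound at 10 μM (S-LPS 100 ng/mL, MPLA 1 μg/mL as references) and harvested at set times. RIPA lysates with protease/phosphatase inhibitors separated by SDS-PAGE, transferred to PVDF and probed for phospho-p65 (Ser536) and phospho-p38 (Thr180/Tyr182) with β-actin as loading control. Detection by chemiluminescence, densitometry; representative of at least two experiments.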
(In general: A western blot detects proteins with antibodies after separation by electrophoresis.)

The target is the same in series [2]. As to the kind of experiment: Activation of MyD88 dependent pathway in human THP-1 derived macrophages assessed as increase in MAPK p38 phosphorylation at 10 uM measured after 1 hr by immunoblotting analysis. Type of series: tissue-based. As to conditions: Macrophage, filed as activator. The method, boiled down:
as §1

For series [3], the system named is Macrophage. As to the kind of experiment: Induction of IL-1beta production in human THP-1 derived macrophages assessed as secretion of IL-1beta mature form in supernatant at 20 uM measured up to 18 hrs by ELISA. It counts as functional, tissue-based. To be noted: time hrs <=18. The method in brief: (§2)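 Differentiated THP-1 macrophages treated with compound at 20 μM (S-LPS, R-LPS 100 ng/mL; MPLA 1 μg/mL) for 3, 6 and 18 h. IL-1β measured by ELISA in both cell lysates and supernatants; n = 3, one-way ANOVA versus untreated.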

The test system of series [4] is Macrophage. Briefly: Activation of TRIF dependent pathway in human THP-1 derived macrophages assessed as increase in RSAD2 expression measured after 6 hrs. Type of series: tissue-based. The method in brief:
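RSAD2 mRNA in differentiated THP-1 macrophages after compound at 10 μM, measured by RT-qPCR (annealing 60 °C) with β-actin housekeeping gene. Expressed as ΔΔCt fold change versus untreated cells; n = 3, Wilcoxon test.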

The target of series [5] is Myeloid differentiation primary response protein MyD88 (Homo sapiens) (UniProt Q99836). Briefly: Activation of MyD88 dependent pathway in human THP-1 derived macrophages assessed as increase in IL-1 beta secretion measured after 18 hrs by ELISA. To be noted: Macrophage, filed as activator. The method, boiled down:
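THP-1 cells differentiated with PMA 25 ng/mL for 72 h, then rested 24 h in fresh medium before stimulation with compound (range 0.1–1 to 10–25 μM) in RPMI/10% FBS for 18 h. S-LPS and MPLA used as references. TNFα, IL-1β, IL-6 in supernatants quantified by sandwich ELISA at 450 nm (570 nm correction).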
On the technique in general: An ELISA detects its analyte on a solid surface through an enzyme-linked reagent.

For series [6], the target named is T1, Toll-like receptor 4/MD-2 (Homo sapiens) (UniProt O00206+Q9Y6Y9). As to the kind of experiment: Binding affinity to NTA sensor chip immobilized recombinant human TLR4/MD2 assessed as maximum response by surface plasmon resonance analysis. Type of series: protein-complex assay. As to conditions: filed as agonist. The method, boiled down: (§3)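 Recombinant human TLR4/MD2 complex (20 μg/mL in 10 mM sodium acetate pH 4.0) amine-coupled to NTA chip after NiCl2 and EDC/NHS activation, ethanolamine-blocked. Analytes sonicated 15 min and diluted in PBS-P+ with 5% DMSO, injected over the series 4.34–69.50 μM or 5.34–85.50 μM. Regeneration 50 mM NaOH. Kinetics fitted to 1:1 model after solvent correction.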
On the technique in general: Surface plasmon resonance follows binding to a sensor surface in real time, without labels.

The target in series [7] is T1, Toll-like receptor 4/MD-2 (Homo sapiens). As to the kind of experiment: Binding affinity to NTA sensor chip immobilized recombinant human TLR4/MD2 assessed as association rate constant by surface plasmon resonance analysis. Type of series: protein-complex assay. To be noted: filed as agonist. The method in brief: as §3
For series [8], the system named is Macrophage. Briefly: Induction of IL-1beta production in human THP-1 derived macrophages assessed as accumulation of IL-1beta precursor in cell lysates at 20 uM measured up to 18 hrs by ELISA. It counts as functional, subcellular. To be noted: time hrs <=18. The method in brief:
as §2

Series [9] in a line: Toxicity in C57BL/6 […] assessed as state of alertness at 10 ug observed daily for 7 days. As to conditions: mouse, in vivo, 168 h; dose 10 µg, time 7 day. The method, boiled down: (§4)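 Six-week-old female C57BL/6 mice were injected subcutaneously in the flank with 10 μg adjuvant in 50 μL PBS. Mice were monitored and weighed daily for 7 days, with injection-site response and alertness noted. Group size is n = 3 per treatment in the methods and n = 4 in the figure legend.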

Series [10] addresses Toll-like receptor 2 (Homo sapiens) (UniProt O60603). As to the kind of experiment: Agonist activity human TLR2 in PAM2CSK4 stimulated HEK-Blue hTLR2 cells at 0.1 to 25 uM incubated for 18 hrs by QUANTI-blue assay. It counts as cell-based. To be noted: dose 0.1-25 µM. The method, boiled down:
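HEK-Blue hTLR2 cells exposed 18 h to compound (0.1–25 μM); SEAP in supernatant by QUANTI-Blue at OD 630 nm. Values normalized to PAM2CSK4 (10 ng/mL, 18 h) and expressed as mean percentage of three independent experiments.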

In series [11] the test system is Mus musculus. Briefly: Immuno-adjuvant activity in C57BL/6 mouse assessed as increase in levels of anti-ova total IgG in sera at 10 ug administered subcutaneously on day 1 and as booster dose on day 22 in presence of ovalbumin and […] by ELISA. It counts as functional, organism-based. To be noted: dose 10.0 µg. The method in brief: (§5)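 Female C57BL/6 mice (n = 8) given 50 μL s.c. in the flank of 500 μg endotoxin-depleted OVA mixed with 10 μg adjuvant in PBS. Booster on opposite flank day 22; OVA-only control group. Tail-vein sera taken days 21 and 41, serially diluted 1:100–1:12 800 and assayed by ELISA on OVA-coated plates (4 μg/mL). Detection with HRP anti-mouse IgG, TMB, A450.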

The subject of series [12] is Macrophage. As to the kind of experiment: Activation of TRIF dependent pathway in human THP-1 derived macrophages assessed as increase in IRF3 phosphorylation at 10 uM measured up to 3 hrs by immunoblotting analysis. It counts as tissue-based. As to conditions: time hrs <=3. The method in brief: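 Differentiated THP-1 macrophages exposed to compound at 10 μM, alongside S-LPS and R-LPS (100 ng/mL each) and MPLA (1 μg/mL), and collected over a time course. Lysates were immunoblotted for phospho-IRF3 (Ser386) with β-actin as loading control and detected by chemiluminescence.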

Series [13] addresses T1, Toll-like receptor 4/MD-2 (Homo sapiens). As to the kind of experiment: Binding affinity to NTA sensor chip immobilized recombinant human TLR4/MD2 assessed as dissociation rate kinetics by surface plasmon resonance analysis. Type of series: protein-complex assay. To be noted: filed as agonist. The method in brief: as §3
Series [14] deals with Nuclear factor NF-kappa-B complex (Homo sapiens) (UniProt Q00653+P19838+Q04206). Briefly: Activation of NF-kappaB in LPS-stimulated HEK-Blue hTLR4 cells assessed as increase in release of SEAP reporter protein level incubated for 18 hrs by QUANTI-blue assay. Type of series: cell-based. As to conditions: filed as activator. The method, boiled down:
(§6)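 HEK-Blue hTLR4 cells (HEK293 with CD14, TLR4, MD-2 and NF-κB/AP-1-driven SEAP) in DMEM/10% FBS, seeded overnight (37 °C, 5% CO2), washed, then exposed to compound 0.1–25 μM in fresh medium for 18 h. SEAP in supernatant read with QUANTI-Blue substrate (0.5–4 h, RT) at OD 630 nm. Normalized to 100 ng/mL S. minnesota smooth LPS; mean percentage of three independent experiments.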

Series [15] deals with Toll-like receptor 4 (Homo sapiens) (UniProt O00206). Briefly: Antagonist activity at human TLR4 in LPS-stimulated HEK-Blue hTLR4 cells assessed as inhibition of LPS-induced SEAP production at 0.1 to 25 uM incubated for 18 hrs by QUANTI-blue assay. As to conditions: dose 0.1-25 µM.
A further series has as its system HEK-Blue hTLR4. As to the kind of experiment: Activation of AP-1 in LPS-stimulated HEK-Blue hTLR4 cells assessed as increase in release of SEAP reporter protein level incubated for 18 hrs by QUANTI-blue assay. Type of series: cell-based. As to conditions: Homo sapiens, filed as activator. The method in brief:
as §6

Series [16] is described as follows: Toxicity in C57BL/6 […] assessed as local response at injection site at 10 ug observed daily for 7 days. To be noted: mouse, in vivo, 168 h; dose 10 µg, time 7 day. The method in brief:
as §4

Series [17] is described as follows: Toxicity in C57BL/6 […] assessed as effect on body weight at 10 ug measured daily for 7 days. To be noted: mouse, in vivo, 168 h; dose 10 µg, time 7 day. The method, boiled down:
as §4

Series [18] addresses Toll-like receptor 4 (Homo sapiens) (UniProt O00206). As to the kind of experiment: Activation of human TLR4 in IL-1beta stimulated HEK-Blue Null cells assessed as NF-kappaB activation at 0.1 to 25 uM incubated for 18 hrs by QUANTI- blue assay. It counts as tissue-based. As to conditions: dose 0.1-25 µM. The method, boiled down:
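HEK-Blue Null cells, which carry the SEAP reporter but lack LPS receptors, were given compound (0.1–25 μM) for 18 h. SEAP was read by QUANTI-Blue at OD 630 nm and normalized to 100 ng/mL human IL-1β as positive control. Results are the mean percentage of three independent experiments.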

Series [19] has as its system Mus musculus. As to the kind of experiment: Immuno-adjuvant activity in C57BL/6 mouse assessed as increase in levels of anti-ova total IgG in sera at 10 ug administered subcutaneously in presence of ovalbumin and measured 21 days post immunization by ELISA. Type of series: functional, organism-based. As to conditions: dose 10.0 µg, time 21.0 day. The method in brief:
as §5

The test system of series [20] is Macrophage. As to the kind of experiment: Activation of TRIF dependent pathway in human THP-1 derived macrophages assessed as increase in IFNbeta mRNA expression measured 2 hrs post treatment by real-time PCR.

Sequence of Myeloid differentiation primary response protein MyD88 (Homo sapiens) (Q99836 whole entry): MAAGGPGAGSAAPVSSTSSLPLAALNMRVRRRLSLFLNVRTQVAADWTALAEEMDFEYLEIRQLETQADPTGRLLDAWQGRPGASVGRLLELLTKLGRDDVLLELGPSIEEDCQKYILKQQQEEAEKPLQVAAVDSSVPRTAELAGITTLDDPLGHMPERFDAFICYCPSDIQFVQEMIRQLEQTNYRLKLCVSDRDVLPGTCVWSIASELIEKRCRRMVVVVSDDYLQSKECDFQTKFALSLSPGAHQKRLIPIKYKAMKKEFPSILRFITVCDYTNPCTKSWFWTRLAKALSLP
Sequence of Toll-like receptor 4 (Homo sapiens) (O00206 whole entry): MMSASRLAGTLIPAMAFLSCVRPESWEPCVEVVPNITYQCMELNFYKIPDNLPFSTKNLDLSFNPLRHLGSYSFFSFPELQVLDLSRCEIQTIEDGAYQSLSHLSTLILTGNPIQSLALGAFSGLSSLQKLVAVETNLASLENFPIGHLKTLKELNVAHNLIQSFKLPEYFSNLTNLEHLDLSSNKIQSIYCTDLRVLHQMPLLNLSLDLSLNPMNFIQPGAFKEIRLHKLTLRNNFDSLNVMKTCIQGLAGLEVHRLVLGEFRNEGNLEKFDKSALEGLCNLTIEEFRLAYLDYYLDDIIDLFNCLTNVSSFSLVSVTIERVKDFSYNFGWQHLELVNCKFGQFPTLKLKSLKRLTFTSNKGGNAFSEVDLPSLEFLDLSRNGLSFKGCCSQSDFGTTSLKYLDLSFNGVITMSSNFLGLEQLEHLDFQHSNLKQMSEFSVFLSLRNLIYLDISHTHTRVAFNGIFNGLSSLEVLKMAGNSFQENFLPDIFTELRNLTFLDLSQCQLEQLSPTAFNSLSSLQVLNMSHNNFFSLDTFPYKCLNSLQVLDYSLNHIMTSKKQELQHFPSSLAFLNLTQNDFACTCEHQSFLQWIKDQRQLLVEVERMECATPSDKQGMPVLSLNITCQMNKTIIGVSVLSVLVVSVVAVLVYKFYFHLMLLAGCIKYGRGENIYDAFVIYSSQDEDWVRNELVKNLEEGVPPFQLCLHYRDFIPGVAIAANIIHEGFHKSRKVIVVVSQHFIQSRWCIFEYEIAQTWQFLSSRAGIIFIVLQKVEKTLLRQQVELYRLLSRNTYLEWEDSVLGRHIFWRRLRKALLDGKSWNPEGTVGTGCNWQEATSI
Sequence of Nuclear factor NF-kappa-B complex (Homo sapiens) (P19838 whole entry, looked up): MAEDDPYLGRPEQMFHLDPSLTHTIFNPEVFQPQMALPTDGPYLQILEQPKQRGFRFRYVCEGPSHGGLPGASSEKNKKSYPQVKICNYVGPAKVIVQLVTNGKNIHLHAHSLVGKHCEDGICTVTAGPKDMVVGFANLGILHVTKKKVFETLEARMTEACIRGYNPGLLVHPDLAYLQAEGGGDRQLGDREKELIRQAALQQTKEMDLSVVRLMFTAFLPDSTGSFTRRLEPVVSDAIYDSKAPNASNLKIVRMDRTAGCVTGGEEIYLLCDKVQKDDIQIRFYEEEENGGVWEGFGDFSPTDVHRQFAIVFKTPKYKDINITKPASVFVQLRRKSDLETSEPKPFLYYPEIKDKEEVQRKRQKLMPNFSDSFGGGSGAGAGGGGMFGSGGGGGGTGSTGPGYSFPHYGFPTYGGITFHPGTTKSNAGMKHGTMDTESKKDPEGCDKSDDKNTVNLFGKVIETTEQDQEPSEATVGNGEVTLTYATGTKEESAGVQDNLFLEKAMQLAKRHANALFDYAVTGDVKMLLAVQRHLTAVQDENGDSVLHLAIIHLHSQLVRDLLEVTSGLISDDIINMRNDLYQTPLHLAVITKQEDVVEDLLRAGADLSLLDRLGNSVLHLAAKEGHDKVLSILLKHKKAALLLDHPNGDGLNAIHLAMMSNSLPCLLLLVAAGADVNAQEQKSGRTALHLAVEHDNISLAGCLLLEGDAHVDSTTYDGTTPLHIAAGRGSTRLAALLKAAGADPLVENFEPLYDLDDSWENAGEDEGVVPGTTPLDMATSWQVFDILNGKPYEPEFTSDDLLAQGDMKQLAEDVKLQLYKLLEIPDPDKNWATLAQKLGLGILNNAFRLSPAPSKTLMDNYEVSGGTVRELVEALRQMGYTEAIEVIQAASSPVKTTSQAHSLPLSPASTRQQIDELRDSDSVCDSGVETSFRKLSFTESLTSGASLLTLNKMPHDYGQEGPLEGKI
Sequence of Nuclear factor NF-kappa-B complex (Homo sapiens) (Q00653 whole entry, looked up): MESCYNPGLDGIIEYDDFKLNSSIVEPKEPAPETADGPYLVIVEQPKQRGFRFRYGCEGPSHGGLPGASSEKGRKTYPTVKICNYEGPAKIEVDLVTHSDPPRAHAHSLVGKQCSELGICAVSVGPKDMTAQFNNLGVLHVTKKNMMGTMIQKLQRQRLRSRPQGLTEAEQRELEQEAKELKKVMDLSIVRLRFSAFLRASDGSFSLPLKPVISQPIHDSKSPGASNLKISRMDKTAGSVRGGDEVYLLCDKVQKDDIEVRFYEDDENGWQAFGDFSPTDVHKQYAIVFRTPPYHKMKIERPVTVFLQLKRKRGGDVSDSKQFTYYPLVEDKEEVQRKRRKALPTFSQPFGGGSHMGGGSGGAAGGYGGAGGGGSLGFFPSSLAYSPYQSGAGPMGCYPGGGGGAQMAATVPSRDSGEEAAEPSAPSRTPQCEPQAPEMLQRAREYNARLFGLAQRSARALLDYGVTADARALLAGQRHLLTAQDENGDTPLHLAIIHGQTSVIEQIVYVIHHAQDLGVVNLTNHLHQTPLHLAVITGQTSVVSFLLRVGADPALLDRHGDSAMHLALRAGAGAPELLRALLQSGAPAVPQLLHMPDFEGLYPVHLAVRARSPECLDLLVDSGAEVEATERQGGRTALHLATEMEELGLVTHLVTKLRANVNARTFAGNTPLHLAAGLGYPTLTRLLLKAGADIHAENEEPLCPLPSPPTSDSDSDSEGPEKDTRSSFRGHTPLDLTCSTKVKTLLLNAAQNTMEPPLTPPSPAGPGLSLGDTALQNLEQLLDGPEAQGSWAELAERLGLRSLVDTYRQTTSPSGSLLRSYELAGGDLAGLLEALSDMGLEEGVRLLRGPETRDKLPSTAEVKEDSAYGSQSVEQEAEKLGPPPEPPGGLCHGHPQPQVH
Sequence of Nuclear factor NF-kappa-B complex (Homo sapiens) (Q04206 whole entry, looked up): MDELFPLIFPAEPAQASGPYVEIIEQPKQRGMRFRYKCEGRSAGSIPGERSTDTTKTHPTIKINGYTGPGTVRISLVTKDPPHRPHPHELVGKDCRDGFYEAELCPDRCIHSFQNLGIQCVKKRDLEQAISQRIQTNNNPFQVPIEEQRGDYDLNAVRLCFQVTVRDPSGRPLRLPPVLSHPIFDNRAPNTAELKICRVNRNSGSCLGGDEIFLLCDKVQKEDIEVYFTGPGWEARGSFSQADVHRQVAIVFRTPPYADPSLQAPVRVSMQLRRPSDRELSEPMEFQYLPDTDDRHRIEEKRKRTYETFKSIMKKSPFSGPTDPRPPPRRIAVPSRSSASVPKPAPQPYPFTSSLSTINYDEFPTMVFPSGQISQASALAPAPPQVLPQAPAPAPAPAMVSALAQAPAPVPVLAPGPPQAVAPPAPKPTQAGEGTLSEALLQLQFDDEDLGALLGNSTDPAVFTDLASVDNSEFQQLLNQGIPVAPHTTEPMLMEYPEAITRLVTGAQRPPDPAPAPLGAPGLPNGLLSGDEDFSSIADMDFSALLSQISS
Sequence of Toll-like receptor 2 (Homo sapiens) (O60603 whole entry): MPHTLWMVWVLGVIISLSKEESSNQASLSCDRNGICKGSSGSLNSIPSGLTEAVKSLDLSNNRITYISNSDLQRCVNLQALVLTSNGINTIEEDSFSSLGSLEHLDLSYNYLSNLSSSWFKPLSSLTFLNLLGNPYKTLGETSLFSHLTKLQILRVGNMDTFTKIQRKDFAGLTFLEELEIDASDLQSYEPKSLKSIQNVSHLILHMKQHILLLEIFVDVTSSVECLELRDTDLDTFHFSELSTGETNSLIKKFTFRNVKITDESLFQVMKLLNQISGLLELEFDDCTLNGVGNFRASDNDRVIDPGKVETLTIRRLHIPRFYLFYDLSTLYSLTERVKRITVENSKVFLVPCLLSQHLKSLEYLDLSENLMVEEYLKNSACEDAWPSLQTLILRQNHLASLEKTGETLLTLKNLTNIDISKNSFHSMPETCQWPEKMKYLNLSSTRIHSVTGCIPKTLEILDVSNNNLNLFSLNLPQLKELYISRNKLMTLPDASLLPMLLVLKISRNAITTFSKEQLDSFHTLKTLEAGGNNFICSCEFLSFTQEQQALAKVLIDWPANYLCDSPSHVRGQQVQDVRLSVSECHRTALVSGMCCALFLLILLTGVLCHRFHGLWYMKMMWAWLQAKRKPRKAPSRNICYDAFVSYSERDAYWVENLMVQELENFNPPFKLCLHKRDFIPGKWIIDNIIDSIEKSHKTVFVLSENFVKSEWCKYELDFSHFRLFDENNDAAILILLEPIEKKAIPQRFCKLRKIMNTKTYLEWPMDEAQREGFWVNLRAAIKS

Take `CCCCCCCCCCCCCC(=O)N[C@H]1[C@@H](OP(=O)([O-])[O-])O[C@H](CO)[C@@H](OC(=O)CCCCCCCCCCCCC)[C@@H]1OC(=O)CCCCCCCCCCCCC.[Na+].[Na+]`: the result (in series [1]; in [2]; in the series on Macrophage [8]; in the series on Mus musculus [11]; in the series with Mus musculus [19]) was Active. Besides, the outcome (with Macrophage [3]; in the series with Macrophage [4]; in series [10]; in the series on Macrophage [12]; in [15]; in [18]) was inactive. The outcome with Macrophage [20] was inactive. Moreover, the Activity result in series [5] is “Dose-Dependent Effect”; in [9] it was “Non-Toxic”; in series [14], “Dose-Dependent Effect”; in the series with HEK-Blue hTLR4 it was “Dose-Dependent Effect”; in [16], “Non-Toxic”; in series [17], “Non-Toxic”. In addition, in series [6], the Rmax is 8.15 RU. The Ka in series [7] was 3.84 10^3(1/Ms). The Kdiss in [13] is 7.09 10^-4/s.
